Results from ChEMBL document CHEMBL4842338, “System-oriented optimization of multi-target 2,6-diaminopurine derivatives: Easily accessible broad-spectrum antivirals active against flaviviruses, influenza virus and SARS-CoV-2” (Eur J Med Chem, 2021).
Activity calls are given as the source filed them. The calls are words filed in the database; no cut-off is given here.

Columns and labels:
[1] = (§1) Cytotoxicity against human Huh-7 cells assessed as reduction in cell viability by Celltiter-Glo luminescent cell viability assay; format: cell-based; details: Huh-7 cells
Summary of the method: (§2)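 Compound-exposed cells assessed by CellTiter-Glo luminescence versus DMSO control; CC50 from dose-response.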

[2] = system: dengue virus type 2; experiment: Antiviral activity against Dengue virus serotype 2 New Guinea C infected in pre-seeded Huh-7 cells assessed as inhibition of viral replication incubated for 72 hrs by immunodetection based secondary yield reduction assay; format: functional, organism-based
[3] = system: Zika virus; experiment: Antiviral activity against Zika virus H/PF/2013 infected in pre-seeded Huh-7 cells assessed as inhibition of viral replication incubated for 72 hrs by immunodetection based secondary yield reduction assay; format: functional, organism-based; details: H/PF/2013, Huh-7, 72 h
[4] = Selectivity index, ratio of CC50 for human Huh-7 cells to IC50 for Zika virus H/PF/2013 infected in pre-seeded Huh-7 cells assessed as inhibition of viral replication incubated for 72 hrs by immunodetection based secondary yield reduction assay; format: toxicity, cell-based; details: read-out: Selectivity Index
[5] = Inhibition of DENV NS5-MTase domain using GpppA2'OMe-RNA74 as a substrate incubated for 30 mins by filter binding assay; set-up: species or system dengue virus type 2; details: read-out: IC50
Summary of the method: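 MTase (1 μM) incubated with increasing inhibitor in 40 mM Tris-HCl pH 7.5, 5 mM DTT, 10 μM AdoMet ([3H]-labelled), 0.5 μM GpppA2′OMe-RNA74 substrate, 30 °C for 30 min; stopped in ice-cold 100 μM AdoHcy; DEAE filter binding, scintillation counting.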

[6] = Inhibition of full length ZIKV NS5-MTase domain using 7MeGpppAC4 as a substrate incubated for 30 mins by filter binding assay; set-up: species or system Zika virus
[7] = target: Abl (Tyrosine-protein kinase ABL1) (Homo sapiens, UniProt P00519); experiment: Inhibition of human recombinant N terminal His6 tagged Abl (27 to end residue) assessed as residual activity at 5 uM using KKGEAIYAADFA-NH2 as a substrate in the presence of NP-40 incubated for 10 mins by scintillation counting analysis relative to control; details: probe KKGEAIYAADFA-NH2, read-out: Activity
Chain of Abl (Tyrosine-protein kinase ABL1) (P00519 whole entry): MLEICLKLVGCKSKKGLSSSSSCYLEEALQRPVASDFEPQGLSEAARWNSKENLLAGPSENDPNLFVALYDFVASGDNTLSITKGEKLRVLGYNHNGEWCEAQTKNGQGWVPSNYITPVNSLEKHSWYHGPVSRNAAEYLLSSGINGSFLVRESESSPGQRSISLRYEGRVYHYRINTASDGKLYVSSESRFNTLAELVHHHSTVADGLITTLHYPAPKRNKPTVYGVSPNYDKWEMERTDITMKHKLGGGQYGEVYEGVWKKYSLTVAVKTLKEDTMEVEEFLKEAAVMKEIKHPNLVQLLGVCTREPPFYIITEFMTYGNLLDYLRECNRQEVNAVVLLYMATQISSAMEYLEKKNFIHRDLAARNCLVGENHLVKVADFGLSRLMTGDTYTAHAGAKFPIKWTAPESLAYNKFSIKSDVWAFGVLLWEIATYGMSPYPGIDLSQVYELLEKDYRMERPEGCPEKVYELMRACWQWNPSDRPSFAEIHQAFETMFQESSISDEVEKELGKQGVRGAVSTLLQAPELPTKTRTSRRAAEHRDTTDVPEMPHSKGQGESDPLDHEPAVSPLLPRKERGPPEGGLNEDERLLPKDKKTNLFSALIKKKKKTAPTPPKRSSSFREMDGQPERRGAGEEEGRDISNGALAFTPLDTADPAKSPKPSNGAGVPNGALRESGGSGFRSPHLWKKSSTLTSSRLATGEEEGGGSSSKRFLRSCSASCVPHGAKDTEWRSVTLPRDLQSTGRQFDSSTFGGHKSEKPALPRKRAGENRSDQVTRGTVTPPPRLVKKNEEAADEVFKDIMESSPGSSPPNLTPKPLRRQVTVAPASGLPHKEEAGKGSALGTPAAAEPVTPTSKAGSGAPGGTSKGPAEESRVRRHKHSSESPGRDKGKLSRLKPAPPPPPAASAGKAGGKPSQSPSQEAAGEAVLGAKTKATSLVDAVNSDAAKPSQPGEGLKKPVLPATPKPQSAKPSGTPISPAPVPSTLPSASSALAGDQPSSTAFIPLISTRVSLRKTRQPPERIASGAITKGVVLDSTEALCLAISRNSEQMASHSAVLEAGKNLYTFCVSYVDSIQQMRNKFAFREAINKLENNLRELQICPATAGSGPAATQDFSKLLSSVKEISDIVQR
Summary of the method: (§3)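 Compounds at fixed 5 μM; 10–50 ng kinase, substrate and NP-40/BSA per supplementary table, 10 μL at 30 °C for 10 min in low-binding tubes. Reactions spotted on filter, dried, scintillation counted. Mean ± SD of two independent experiments.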

[8] = target: CDK9/cyclin T1 (Homo sapiens, UniProt P50750); experiment: Inhibition of human full length CDK9/ His-tagged cT1 assessed as residual activity at 5 uM using CDKtide as a substrate in the presence of BSA incubated for 10 mins by scintillation counting analysis relative to control; format: protein-complex assay; details: full length CDK9/His-tagged cyclin T1 complex, probe CDKtide, read-out: Activity; summary of the method: as §3
Chain of CDK9/cyclin T1 (O60563 whole entry): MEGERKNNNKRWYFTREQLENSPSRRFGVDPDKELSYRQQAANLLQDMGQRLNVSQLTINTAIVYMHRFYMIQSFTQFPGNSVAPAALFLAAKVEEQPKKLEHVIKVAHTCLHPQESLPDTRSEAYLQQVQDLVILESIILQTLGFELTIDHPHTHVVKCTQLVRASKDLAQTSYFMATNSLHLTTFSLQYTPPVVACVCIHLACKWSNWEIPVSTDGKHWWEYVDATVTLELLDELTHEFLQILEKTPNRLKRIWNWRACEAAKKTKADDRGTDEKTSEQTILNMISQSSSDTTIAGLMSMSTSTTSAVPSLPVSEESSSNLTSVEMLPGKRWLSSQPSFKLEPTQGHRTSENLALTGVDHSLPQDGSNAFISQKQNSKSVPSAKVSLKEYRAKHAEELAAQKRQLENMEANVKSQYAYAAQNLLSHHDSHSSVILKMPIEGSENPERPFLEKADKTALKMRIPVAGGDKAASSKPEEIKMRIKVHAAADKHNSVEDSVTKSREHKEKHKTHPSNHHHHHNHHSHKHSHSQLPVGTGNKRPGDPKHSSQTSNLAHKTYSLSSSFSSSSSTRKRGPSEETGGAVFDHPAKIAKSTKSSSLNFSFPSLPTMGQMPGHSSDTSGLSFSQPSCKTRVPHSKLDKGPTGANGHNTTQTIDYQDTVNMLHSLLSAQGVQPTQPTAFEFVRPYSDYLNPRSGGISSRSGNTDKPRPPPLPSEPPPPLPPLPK
Chain of CDK9/cyclin T1 (P50750 whole entry): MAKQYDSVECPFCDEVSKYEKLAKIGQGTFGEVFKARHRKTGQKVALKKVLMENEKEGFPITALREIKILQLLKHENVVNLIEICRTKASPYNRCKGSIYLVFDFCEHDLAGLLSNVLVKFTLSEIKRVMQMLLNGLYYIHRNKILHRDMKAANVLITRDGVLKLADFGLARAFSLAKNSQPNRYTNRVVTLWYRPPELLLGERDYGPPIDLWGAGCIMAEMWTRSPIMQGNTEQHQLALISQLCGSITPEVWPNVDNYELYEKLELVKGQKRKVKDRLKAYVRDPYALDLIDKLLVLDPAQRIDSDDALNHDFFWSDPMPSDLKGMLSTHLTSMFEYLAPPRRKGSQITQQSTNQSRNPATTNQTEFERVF

[9] = system: Huh-7; experiment: as §1; format: cell-based; details: huh-7; summary of the method: as §2
[10] = Selectivity index, ratio of CC50 for human Huh-7 cells to IC50 for Dengue virus serotype 2 New Guinea C infected in pre-seeded Huh-7 cells assessed as inhibition of viral replication incubated for 72 hrs by immunodetection based secondary yield reduction assay; format: toxicity, cell-based; details: read-out: Selectivity Index
[11] = system: West Nile virus; experiment: Antiviral activity against West Nile virus lineage 1 (Italy/2009) infected in pre-seeded Huh-7 cells assessed as inhibition of viral replication incubated for 48 hrs by immunodetection based direct yield reduction assay; format: functional, organism-based
[12] = system: West Nile virus; experiment: Antiviral activity against West Nile virus lineage 1 (Italy/2009) infected in pre-seeded Huh-7 cells assessed as inhibition of viral replication incubated for 48 hrs by immunodetection based plaque reduction assay; format: functional, organism-based; details: Huh-7, 48 h
[13] = Selectivity index, ratio of CC50 for human Huh-7 cells to IC50 for West Nile virus lineage 1 (Italy/2009) infected in pre-seeded Huh-7 cells assessed as inhibition of viral replication incubated for 48 hrs by immunodetection based direct yield reduction assay; format: toxicity, cell-based; details: read-out: Selectivity Index
Summary of the method: (§4)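 Direct yield reduction in Huh7 cells (7000/well), infected with 50 TCID₅₀ of DENV or ZIKV, or 25 TCID₅₀ of WNV. Adsorption 1 h at 37 °C, then virus removed and serial compound dilutions added. Incubated 72 h (DENV, ZIKV) or 48 h (WNV). Viral antigen immunodetected on the monolayer. IC₅₀ by non-linear regression, mean of three experiments. SI = CC₅₀ (Huh7, CellTiter-Glo luminescence)/IC₅₀.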

[14] = Selectivity index, ratio of CC50 for human Huh-7 cells to IC50 for West Nile virus lineage 1 (Italy/2009) infected in pre-seeded Huh-7 cells assessed as inhibition of viral replication incubated for 48 hrs by immunodetection based plaque reduction assay; format: toxicity, cell-based; details: read-out: Selectivity Index
[15] = Antioxidant activity assessed as inhibition of ABTS radical scavenging activity at 10 uM to 1 mM measured after 10 mins; format: functional
Summary of the method: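 ABTS radical solution diluted in ethanol (1:100) to A734 0.70; 3.0 mL mixed with 30 μL sample in DMSO at 10 μM–1 mM; A734 read after exactly 10 min; ascorbic acid reference; % scavenging = (A0−As)/A0×100.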

[16] = Inhibition of Dengue virus 2 […] RNA dependent RNA polymerase incubated for 10 mins by picogreen staining based fluorescent analysis (Rvb= 0.27+/-0.03 uM); set-up: species or system dengue virus type 2
[17] = Inhibition of full length Dengue virus 2 NS5 RNA dependent RNA polymerase incubated for 10 mins by picogreen staining based fluorescent analysis (Rvb= 0.32+/-0.05 uM); set-up: species or system dengue virus type 2
[18] = Inhibition of full length ZIKA virus NS5 RNA dependent RNA polymerase incubated for 10 mins by picogreen staining based fluorescent analysis (Rvb= 1+/-0.2 uM)
[19] = target: Src (Proto-oncogene tyrosine-protein kinase Src) (Homo sapiens, UniProt P12931); experiment: Inhibition of human recombinant N terminal His6 tagged full length Src assessed as residual activity at 5 uM using KVEKIGEGTYGVVYK as a substrate in the presence of NP-40 incubated for 10 mins by scintillation counting analysis relative to control; details: probe KVEKIGEGTYGVVYK, read-out: Activity; summary of the method: as §3
Chain of Src (Proto-oncogene tyrosine-protein kinase Src) (P12931 2-536 limits assumed): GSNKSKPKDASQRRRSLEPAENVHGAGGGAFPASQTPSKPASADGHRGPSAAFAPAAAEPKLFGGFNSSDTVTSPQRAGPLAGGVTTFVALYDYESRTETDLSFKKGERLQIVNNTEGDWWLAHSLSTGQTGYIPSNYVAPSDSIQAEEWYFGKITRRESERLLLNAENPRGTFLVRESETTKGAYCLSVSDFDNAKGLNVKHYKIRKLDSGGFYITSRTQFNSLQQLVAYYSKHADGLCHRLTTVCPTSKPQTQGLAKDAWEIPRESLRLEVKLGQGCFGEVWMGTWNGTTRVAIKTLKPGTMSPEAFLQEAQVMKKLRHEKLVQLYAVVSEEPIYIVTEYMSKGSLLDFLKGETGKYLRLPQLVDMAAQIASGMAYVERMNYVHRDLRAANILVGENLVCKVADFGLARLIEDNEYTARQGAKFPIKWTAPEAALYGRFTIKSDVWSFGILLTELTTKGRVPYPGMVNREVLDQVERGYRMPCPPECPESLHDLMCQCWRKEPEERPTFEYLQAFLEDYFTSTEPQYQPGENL

[20] = target: Fyn (Tyrosine-protein kinase Fyn) (Homo sapiens, UniProt P06241); experiment: Inhibition of human recombinant N terminal His6 tagged full length Fyn assessed as residual activity at 5 uM using […] as a substrate in the presence of NP-40 incubated for 10 mins by scintillation counting analysis relative to control; details: probe […], read-out: Activity; summary of the method: as §3
Chain of Fyn (Tyrosine-protein kinase Fyn) (P06241 whole entry, canonical isoform): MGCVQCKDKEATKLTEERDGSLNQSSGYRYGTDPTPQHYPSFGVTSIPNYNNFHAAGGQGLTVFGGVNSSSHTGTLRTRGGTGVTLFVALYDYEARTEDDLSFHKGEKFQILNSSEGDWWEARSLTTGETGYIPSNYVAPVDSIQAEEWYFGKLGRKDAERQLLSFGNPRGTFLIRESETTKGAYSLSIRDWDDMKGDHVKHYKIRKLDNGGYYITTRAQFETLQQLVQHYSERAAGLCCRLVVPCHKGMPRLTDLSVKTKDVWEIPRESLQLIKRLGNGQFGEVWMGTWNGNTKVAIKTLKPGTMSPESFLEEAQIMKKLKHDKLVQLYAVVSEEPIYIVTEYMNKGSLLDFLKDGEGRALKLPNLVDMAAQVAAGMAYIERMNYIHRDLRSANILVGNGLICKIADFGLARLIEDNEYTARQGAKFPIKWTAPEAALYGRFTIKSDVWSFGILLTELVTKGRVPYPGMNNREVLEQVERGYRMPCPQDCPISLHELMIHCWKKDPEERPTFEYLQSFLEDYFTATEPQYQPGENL

[21] = target: PIK3CA (Phosphatidylinositol 4,5-bisphosphate 3-kinase catalytic subunit alpha isoform) (Homo sapiens, UniProt P42336); experiment: Inhibition of human full length PIK3CA assessed as residual activity at 5 uM using PI:PS (1:3) as a substrate incubated for 10 mins by scintillation counting analysis relative to control; details: full length PIK3CA enzyme, probe PI:PS (1:3), read-out: Activity
Chain of PIK3CA (Phosphatidylinositol 4,5-bisphosphate 3-kinase catalytic subunit alpha isoform) (P42336 whole entry, canonical isoform): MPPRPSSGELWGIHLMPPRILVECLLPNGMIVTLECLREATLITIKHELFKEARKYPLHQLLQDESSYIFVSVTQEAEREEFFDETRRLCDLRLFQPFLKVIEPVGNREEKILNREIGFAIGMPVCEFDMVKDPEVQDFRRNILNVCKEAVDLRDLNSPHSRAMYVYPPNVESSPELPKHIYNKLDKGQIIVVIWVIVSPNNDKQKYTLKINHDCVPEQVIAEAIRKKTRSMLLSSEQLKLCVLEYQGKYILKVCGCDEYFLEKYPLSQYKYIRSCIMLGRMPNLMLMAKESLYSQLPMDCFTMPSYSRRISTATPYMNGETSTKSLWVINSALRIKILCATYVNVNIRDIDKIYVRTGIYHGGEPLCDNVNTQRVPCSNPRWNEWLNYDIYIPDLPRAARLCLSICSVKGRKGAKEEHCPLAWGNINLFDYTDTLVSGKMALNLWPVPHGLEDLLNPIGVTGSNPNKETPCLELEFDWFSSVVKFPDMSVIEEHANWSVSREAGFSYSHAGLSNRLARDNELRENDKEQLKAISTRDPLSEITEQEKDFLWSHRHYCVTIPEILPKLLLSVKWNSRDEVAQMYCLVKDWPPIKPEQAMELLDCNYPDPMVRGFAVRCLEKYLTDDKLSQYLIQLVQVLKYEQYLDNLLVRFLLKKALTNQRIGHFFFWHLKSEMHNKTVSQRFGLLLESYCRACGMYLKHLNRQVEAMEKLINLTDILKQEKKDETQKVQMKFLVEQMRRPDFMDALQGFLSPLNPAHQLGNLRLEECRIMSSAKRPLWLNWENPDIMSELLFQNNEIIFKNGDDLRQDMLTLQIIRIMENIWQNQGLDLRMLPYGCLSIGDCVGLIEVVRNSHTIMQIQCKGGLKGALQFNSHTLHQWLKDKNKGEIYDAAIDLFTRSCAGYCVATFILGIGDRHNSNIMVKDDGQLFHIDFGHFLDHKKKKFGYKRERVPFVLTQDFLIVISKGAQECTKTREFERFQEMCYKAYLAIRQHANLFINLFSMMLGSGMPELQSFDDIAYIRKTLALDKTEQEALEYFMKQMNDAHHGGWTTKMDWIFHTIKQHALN
Summary of the method: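 Radiometric kinase reaction with 10–50 ng enzyme and compound fixed at 5 μM, 10 μL at 30 °C for 10 min. Reactions spotted on filter and counted by scintillation. Residual activity is the mean ± SD of two independent experiments.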

[22] = system: dengue virus type 2; experiment: Antiviral activity against Dengue virus serotype 2 New Guinea C infected in pre-seeded Huh-7 cells assessed as inhibition of viral replication incubated for 72 hrs by immunodetection based direct yield reduction assay; format: functional, organism-based; details: Dengue virus, New Guinea C, Huh-7, 72 h; read-out: IC50
[23] = Selectivity index, ratio of CC50 for human Huh-7 cells to IC50 for Dengue virus serotype 2 New Guinea C infected in pre-seeded Huh-7 cells assessed as inhibition of viral replication incubated for 72 hrs by immunodetection based direct yield reduction assay; format: toxicity, cell-based; details: read-out: Selectivity Index; summary of the method: as §4
[24] = Dengue virus, New Guinea C, Huh-7, 72 h, read-out: IC50
[25] = West Nile virus, lineage 1 (Italy/2009), Huh-7, 48 h, read-out: IC50

Oc1ccc(Nc2nc(NCCOc3ccccc3)nc3[nH]cnc23)cc1O
CC50 [1]: 200 µM | IC50 ([2]; huh-7): Not Active | IC50 [3]: 25 µM | selectivity ratio at 72 h [4]: 8

Nc1ncnc2c1ncn2[C@@H]1O[C@H](C[C@@H](N)CC[C@H](N)C(=O)O)[C@@H](O)[C@H]1O [SINEFUNGIN]
IC50 [5]: 0.63 µM | IC50 ([6]; read-out: IC50): 1.18 µM

Oc1cccc(Nc2nc(NCCOc3ccccc3)nc3[nH]cnc23)c1
activity at 10 min, 5 µM [7]: 65% | activity at 10 min, 5 µM [8]: > 98%

Fc1cc(F)cc(/N=N/c2nc(NCCOc3ccccc3)nc3[nH]cnc23)c1
CC50 [9]: 12 µM

COC(=O)c1cccc(Nc2nc(NCCO)nc3[nH]cnc23)c1
CC50 [1]: 200 µM | IC50 [2, 24]: 17.5 µM | selectivity ratio at 72 h [10]: 11 | IC50 [3]: 6.2 µM | selectivity ratio at 72 h [4]: 32

FC(F)(F)c1cccc(Nc2nc(NCCOc3ccccc3)c3nc[nH]c3n2)c1
CC50 [9]: 6 µM

OCCNc1nc(Nc2cccc(C(F)(F)F)c2)c2nc[nH]c2n1
CC50 [9]: 50 µM | IC50 [2, 24]: 4.5 µM | selectivity ratio at 72 h [10]: 11 | IC50 [3]: 10.6 µM | selectivity ratio at 72 h [4]: 5 | IC50 [11, 25]: 1.9 µM | IC50 [12]: 1.5 µM | selectivity ratio at 48 h [13]: 26 | selectivity ratio at 48 h [14]: 33

COC(=O)c1cccc(Nc2nc(NCCOc3ccccc3)nc3[nH]cnc23)c1
CC50 [9]: 100 µM | IC50 ([2]; huh-7): Not Active | IC50 [3]: 8.2 µM | selectivity ratio at 72 h [4]: 12

FC(F)(F)c1ccc(/N=N/c2nc(NCCOc3ccccc3)nc3[nH]cnc23)cc1
CC50 [9]: 8 µM

Fc1cc(F)cc(NNc2nc(NCCOc3ccccc3)nc3[nH]cnc23)c1
CC50 [9]: 8.5 µM

CNc1nc(Nc2cccc(C(=O)O)c2)c2nc[nH]c2n1
CC50 [1]: 200 µM | IC50 ([2]; huh-7): Not Active | IC50 [3]: 33.5 µM | selectivity ratio at 72 h [4]: 6

CNc1nc(Nc2cccc(F)c2)c2nc[nH]c2n1
CC50 [9]: 84 µM | IC50 [2, 24]: 9.3 µM | selectivity ratio at 72 h [10]: 9 | IC50 [3]: 14.7 µM | selectivity ratio at 72 h [4]: 6

OCCNc1nc(Nc2cccc(F)c2)c2nc[nH]c2n1
CC50 [9]: 136 µM | IC50 [2, 24]: 29.8 µM | selectivity ratio at 72 h [10]: 5 | IC50 [3]: 8.9 µM | selectivity ratio at 72 h [4]: 15

O=C(O)c1cccc(Nc2nc(NCCOc3ccccc3)nc3[nH]cnc23)c1
CC50 [1]: 200 µM | IC50 [2, 24]: 28.2 µM | selectivity ratio at 72 h [10]: 7 | IC50 [3]: 29 µM | selectivity ratio at 72 h [4]: 7

FC(F)(F)c1cc(/N=N/c2nc(NCCOc3ccccc3)nc3[nH]cnc23)cc(C(F)(F)F)c1
CC50 [9]: 7.5 µM

Fc1cccc(Nc2nc(NCCOc3ccccc3)c3nc[nH]c3n2)c1
CC50 [9]: 8 µM

FC(F)(F)c1cccc(NNc2nc(NCCOc3ccccc3)nc3[nH]cnc23)c1
CC50 [9]: 7.5 µM

CNc1nc(Nc2cccc(C(=O)OC)c2)c2nc[nH]c2n1
CC50 [1]: 200 µM | IC50 [2, 24]: 18 µM | selectivity ratio at 72 h [10]: 11 | IC50 [3]: 8 µM | selectivity ratio at 72 h [4]: 25

COc1cc(Nc2nc(NCCOc3ccccc3)nc3[nH]cnc23)cc(OC)c1OC
CC50 [9]: 7.5 µM

FC(F)(F)c1ccc(NNc2nc(NCCOc3ccccc3)nc3[nH]cnc23)cc1
CC50 [9]: 8 µM

Fc1cccc(/N=N/c2nc(NCCOc3ccccc3)nc3[nH]cnc23)c1
CC50 [9]: 18.5 µM | IC50 [2, 24]: 4 µM | selectivity ratio at 72 h [10]: 5 | IC50 [3]: 2.8 µM | selectivity ratio at 72 h [4]: 7 | IC50 [11, 25]: 0.6 µM | IC50 [12]: 0.6 µM | selectivity ratio at 48 h [13]: 28 | selectivity ratio at 48 h [14]: 30 | Activity [15]: Active | IC50 [16]: > 100 µM | IC50 [17]: > 100 µM | IC50 [18]: > 100 µM | IC50 [5]: 226 µM | IC50 [6]: Not Active | activity at 10 min, 5 µM [19]: > 98% | activity at 10 min, 5 µM [7]: > 98% | activity at 10 min, 5 µM [20]: 89% | activity at 10 min, 5 µM [21]: 78% | activity at 10 min, 5 µM [8]: > 98%

FC(F)(F)c1cc(NNc2nc(NCCOc3ccccc3)nc3[nH]cnc23)cc(C(F)(F)F)c1
CC50 [9]: 5 µM

CNc1nc(Nc2cccc(C(F)(F)F)c2)c2nc[nH]c2n1
CC50 [1]: 200 µM | IC50 [2, 24]: 3.5 µM | IC50 [22]: 4.9 µM | selectivity ratio at 72 h [10]: 57 | selectivity ratio at 72 h [23]: 41 | IC50 ([11]; huh-7): Not Active
